For orientation: Tmax means the time from dosing to the highest level. A word on the bioavailability: it is dose-corrected exposure relative to a reference, in per cent. A high value points to much systemic uptake. The Ki is the equilibrium dissociation constant of an inhibitor or competing ligand from its target. A word on the AUC: it is concentration integrated over time. A lower AUC goes with low exposure. What is called AUC(0-inf) is total exposure, with the tail of the curve extrapolated. The MRT inf is a mean duration of stay, worked out from the concentration-time curve. As usually defined, the clearance is the volume of plasma or blood freed of the substance per unit of time. Lower therefore signals a low capacity for elimination. A word on the IC50: it is the point on the concentration scale where inhibition reaches its midpoint. Broadly, the MRT last is the average time that molecules of a dose stay in the body. As a reminder, the half-life is the time needed for the level to fall by half in the phase considered. By Cmax is commonly meant the highest concentration seen after dosing.

One compound from ChEMBL document CHEMBL3588823, “Design, synthesis and biological evaluation of novel 5-oxo-2-thioxoimidazolidine derivatives as potent androgen receptor antagonists” (Eur J Med Chem, 2015) can be followed below.

A short description of data set [1]: Tmax in rat at 1 mg/kg, iv. In kind it is ADME, organism-based. The conditions noted are these: in vivo. The method, boiled down:
(§1)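 Rats (n = 3) were given a single 1 mg/kg iv dose in 20% hydroxypropyl-β-cyclodextrin. Blood was taken into EDTA tubes at 5, 15 and 30 min and 1, 2, 4, 8 and 24 h. Plasma was obtained by centrifugation and proteins were precipitated with acetonitrile before analysis.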

The nature of data set [2]: Oral bioavailability in rat at 5 mg/kg. The conditions noted are these: in vivo. In kind it is ADME, organism-based. The essentials: (§2)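 Rats (n = 3) were given a single 5 mg/kg oral dose in 0.5% HPMC. Blood was taken into EDTA tubes at 15 and 30 min and 1, 2, 4, 8 and 24 h. Plasma was obtained by centrifugation and proteins were precipitated with acetonitrile. Bioavailability was calculated against a 1 mg/kg iv dose.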

The target in data set [3] is T1, Androgen receptor (Homo sapiens, UniProt P10275).
T1 sequence (P10275 whole entry): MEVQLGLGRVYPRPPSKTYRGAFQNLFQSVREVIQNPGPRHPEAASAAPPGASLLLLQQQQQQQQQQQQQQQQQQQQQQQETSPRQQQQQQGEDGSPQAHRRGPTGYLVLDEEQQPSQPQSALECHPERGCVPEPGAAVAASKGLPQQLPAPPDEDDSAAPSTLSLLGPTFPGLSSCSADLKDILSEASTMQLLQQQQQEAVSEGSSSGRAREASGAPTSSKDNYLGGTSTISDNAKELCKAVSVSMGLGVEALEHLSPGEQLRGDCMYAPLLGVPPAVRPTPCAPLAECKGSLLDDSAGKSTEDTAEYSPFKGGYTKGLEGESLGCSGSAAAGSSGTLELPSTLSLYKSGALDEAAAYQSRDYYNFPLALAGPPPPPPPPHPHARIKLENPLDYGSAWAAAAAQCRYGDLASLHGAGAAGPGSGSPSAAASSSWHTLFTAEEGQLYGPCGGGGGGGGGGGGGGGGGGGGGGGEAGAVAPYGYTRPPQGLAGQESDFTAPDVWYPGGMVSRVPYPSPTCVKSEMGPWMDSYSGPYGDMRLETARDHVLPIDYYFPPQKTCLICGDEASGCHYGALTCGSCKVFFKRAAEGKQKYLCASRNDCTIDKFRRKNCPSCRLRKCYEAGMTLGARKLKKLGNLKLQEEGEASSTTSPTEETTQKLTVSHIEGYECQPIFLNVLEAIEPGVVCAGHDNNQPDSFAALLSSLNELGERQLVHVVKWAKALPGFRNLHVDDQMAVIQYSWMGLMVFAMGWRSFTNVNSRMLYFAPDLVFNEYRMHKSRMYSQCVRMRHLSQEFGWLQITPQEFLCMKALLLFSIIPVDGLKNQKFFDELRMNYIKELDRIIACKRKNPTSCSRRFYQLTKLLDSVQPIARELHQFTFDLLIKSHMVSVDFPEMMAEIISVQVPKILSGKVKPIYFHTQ
In words: Antagonist activity at androgen receptor (unknown origin).

A short description of data set [4]: AUC (0 to time) in rat at 1 mg/kg, iv. The class given is ADME, organism-based. The conditions noted are these: in vivo. The essentials:
(§3)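 Rats (n = 3) given a single 1 mg/kg iv dose in 20% HP-b-CD. Blood was drawn into EDTA tubes at 5, 15 and 30 min and at 1, 2, 4, 8 and 24 h. Plasma was separated by centrifugation, mixed with acetonitrile:H2O (1:1 v/v) and protein-precipitated with acetonitrile.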

A short description of data set [5]: AUC (0 to infinity) in rat at 5 mg/kg, po. The class given is ADME, organism-based. Also noted: dose 5 mg/kg, route oral, time infinity. The conditions noted are these: in vivo. The method, boiled down:
(§4)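 Rats (n = 3) received a single 5 mg/kg oral dose in 0.5% HPMC. EDTA blood samples were taken at 15 and 30 min and at 1, 2, 4, 8 and 24 h. Plasma was obtained by centrifugation, mixed with acetonitrile:H2O (1:1 v/v) and precipitated with acetonitrile.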

Data set [6] in a line: MRT (INF) in rat at 1 mg/kg, iv. The conditions noted are these: in vivo. In kind it is ADME, organism-based. The method, boiled down:
as §1

Data set [7] is described as follows: MRT (INF) in rat at 5 mg/kg, po. The conditions noted are these: in vivo. In kind it is ADME, organism-based. The method, boiled down: as §2
Data set [8] deals with Rattus norvegicus. In words: Volume of distribution at steady state in rat at 5 mg/kg, po. In kind it is ADME, organism-based. The conditions noted are these: in vivo. The method, boiled down:
as §2

Data set [9] is described as follows: Volume of distribution at steady state in rat at 1 mg/kg, iv. In kind it is ADME, organism-based. The conditions noted are these: in vivo, read-out: Vdss. The method, boiled down: as §1
Data set [10] can be described thus: Clearance in rat at 1 mg/kg, iv. The conditions noted are these: in vivo. The class given is ADME, organism-based. The method, boiled down: as §1
In data set [11] the test system is LNCaP. In words: Antiproliferative activity against human LNCAP cells after 3 days. The conditions noted are these: Homo sapiens, LNCaP, 72 h; read-out: IC50. In kind it is functional, cell-based. The method, boiled down: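 LNCaP cells seeded at 10,000 per well in RPMI 1640 with 10% charcoal-stripped serum and 1% AAS, then held 3 days at 37 °C. Medium was then replaced with serial compound dilutions, either without DHT (agonism mode) or with DHT (antagonism mode).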

Data set [12] can be described thus: Tmax in rat at 5 mg/kg, po. The conditions noted are these: in vivo. In kind it is ADME, organism-based. The essentials: as §2
Data set [13] in a line: AUC (0 to infinity) in rat at 1 mg/kg, iv. In kind it is ADME, organism-based. Details: dose 1 mg/kg, route intravenous, time infinity. The conditions noted are these: in vivo. The essentials:
as §3

Data set [14] can be described thus: AUC (0 to time) in rat at 5 mg/kg, po. The class given is ADME, organism-based. The conditions noted are these: in vivo. The method, boiled down: as §4
Data set [15] in a line: MRT (last) in rat at 5 mg/kg, po. The class given is ADME, organism-based. The conditions noted are these: in vivo. The method, boiled down: as §2
Data set [16] has as its system Rattus norvegicus. As to the kind of experiment: Half life in rat at 5 mg/kg, po. The conditions noted are these: in vivo. The class given is ADME, organism-based. The method, boiled down: as §2
Data set [17] in a line: Half life in rat at 1 mg/kg, iv. The class given is ADME, organism-based. The conditions noted are these: in vivo. The essentials:
as §1

Data set [18] can be described thus: Cmax in rat at 5 mg/kg, po. The conditions noted are these: in vivo. In kind it is ADME, organism-based. Also noted: dose 5 mg/kg, route oral. The essentials: as §2
Data set [19] in a line: Cmax in rat at 1 mg/kg, iv. The conditions noted are these: in vivo. The class given is ADME, organism-based. Details: dose 1 mg/kg, route intravenous. The method, boiled down:
as §1

Data set [20] can be described thus: MRT (last) in rat at 1 mg/kg, iv. The class given is ADME, organism-based. The conditions noted are these: in vivo. The essentials:
as §1

Data set [21] can be described thus: Volume of distribution in rat at 1 mg/kg, iv. The class given is ADME, organism-based. The conditions noted are these: in vivo. The method, boiled down:
as §1

In data set [22] the test system is Rattus norvegicus. In words: Volume of distribution in rat at 5 mg/kg, po. The class given is ADME, organism-based. The conditions noted are these: in vivo. The method, boiled down:
as §2

Data set [23] concerns Rattus norvegicus. As to the kind of experiment: Clearance in rat at 5 mg/kg, po. The class given is ADME, organism-based. The conditions noted are these: in vivo. The essentials:
as §2

As for `N#Cc1ccc(N2C(=O)[C@]3(CCOC3)N(c3ccc(C(N)=O)c(F)c3)C2=S)cc1C(F)(F)F`, the Tmax in [1] came to 4.98 min; in data set [12], 2 h. The compound further gave a bioavailability in data set [2] of 87%. Further, in [3], the Ki stood at 14.1 nM. Also, the AUC in data set [4] came to 295 ng·h/mL; in [14], 1280 ng·h/mL. Besides, the figures for the AUC(0-inf) in [5] and in data set [13] were 1390 ng·h/mL and 303 ng·h/mL, respectively. Further, the MRT inf in [6] amounted to 1.8 h; in data set [7], 3.7 h. For the same compound, in [8], the Vdss is 22.3 L/kg. Besides, the Vd in [9] turned out to be 6.1 L/kg; in data set [21] it was 7 L/kg; in data set [22], 9.4 L/kg. The compound also gave a clearance in data set [10] of 55 mL/min/kg. In addition, the IC50 in data set [11] was 71.4 nM. Moreover, the MRT last in [15] was found to be 3.1 h; in [20], 1.6 h. This compound also returned a t1/2 in [16] of 1.8 h. Also, the half-life in data set [17] was 1.5 h. Also, the Cmax in [18] is 261 ng/mL; in data set [19], 185 ng/mL. Further, the CL in [23] was 60 mL/min/kg.
